Assays:
[1] = biological target: T1, Muscarinic acetylcholine receptor M1 (Rattus norvegicus, UniProt P08482); experiment: M1 agonist activity estimated by rat superior cervical ganglion depolarization; assay type: functional, tissue-based
T1 sequence (P08482 whole entry): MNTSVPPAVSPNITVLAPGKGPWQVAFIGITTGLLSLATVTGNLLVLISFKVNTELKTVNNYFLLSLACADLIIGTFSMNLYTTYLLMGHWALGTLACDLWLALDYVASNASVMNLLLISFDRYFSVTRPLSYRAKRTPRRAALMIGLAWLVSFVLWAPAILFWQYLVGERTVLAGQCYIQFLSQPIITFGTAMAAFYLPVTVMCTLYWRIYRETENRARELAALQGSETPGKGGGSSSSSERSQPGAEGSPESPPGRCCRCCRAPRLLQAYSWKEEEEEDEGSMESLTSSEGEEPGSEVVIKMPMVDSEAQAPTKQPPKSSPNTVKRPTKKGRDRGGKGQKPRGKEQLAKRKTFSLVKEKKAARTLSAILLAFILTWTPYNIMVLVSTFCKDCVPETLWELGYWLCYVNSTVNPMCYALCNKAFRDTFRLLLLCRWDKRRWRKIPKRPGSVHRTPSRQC

[2] = biological target: T1, Muscarinic acetylcholine receptor M1; experiment: In vitro binding affinity for muscarinic M1 receptor by displacing [3H]pirenzepine binding on rat brain homogenate.; assay type: tissue-based
How it was run: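 Two complete curves, five test concentrations spanning 3 decades, each in triplicate. IC50 read from hand-drawn log concentration–response curves, converted to Ki by Cheng–Prusoff.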

[3] = biological target: Muscarinic acetylcholine receptor; experiment: In vitro binding affinity for muscarinic receptor by displacing [3H]quinuclidinyl benzilate binding on rat brain homogenate; assay type: tissue-based
How it was run: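 Two concentration–response curves, five concentrations covering 3 decades, triplicates. IC50 estimated from hand-drawn log concentration–response curves and converted to Ki with Cheng–Prusoff equation.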

[4] = biological target: Muscarinic acetylcholine receptor; experiment: In vitro binding affinity for muscarinic receptor by displacing [3H]quinuclidinyl benzilate binding on rat brain stem homogenate.; assay type: tissue-based
How it was run: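 Two full curves, five test concentrations over 3 decades in triplicate. Hand-drawn log curves gave IC50; Ki by Cheng–Prusoff.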

[5] = biological target: Muscarinic acetylcholine receptor M2 (Cavia porcellus); experiment: M2 agonist activity estimated by depression of isolated guinea pig left atrium
[6] = biological target: T2, Muscarinic acetylcholine receptor M3 (Cavia porcellus, UniProt Q8VH26); experiment: In vitro ability to contract isolated guinea pig ileum was used to estimate M2/M3 agonist effect; assay type: functional, tissue-based
[7] = biological target: Muscarinic acetylcholine receptor; experiment: In vitro binding affinity for muscarinic receptor by displacing [3H]oxotremorine-M binding on rat brain homogenate.; assay type: tissue-based
How it was run: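 Duplicate full curves of five drug concentrations over 3 decades, triplicate points. IC50 taken from hand-drawn log curves; Ki via Cheng–Prusoff.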

[8] = species on record: Rattus norvegicus; experiment: Ratio of binding affinity at [3H]quinuclidinyl benzilate binding on rat brain homogenate to [3H]- Oxotremorine-M binding on rat brain homogenate; assay type: functional
How it was run: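 Ago ratio computed as Ki from [³H]QNB binding to whole rat brain homogenate divided by Ki from [³H]oxotremorine-M binding to whole rat brain homogenate.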

[9] = biological target: Muscarinic acetylcholine receptor M3 (Cavia porcellus)
[10] = species on record: Rattus norvegicus; experiment: Ratio of binding affinity at [3H]quinuclidinyl benzilate binding on rat brain stem homogenate to [3H]pirenzepine binding on rat brain homogenate
[11] = biological target: T2, Muscarinic acetylcholine receptor M3; experiment: In vitro ability to contract isolated guinea pig ileum was used to estimate M3 agonist effect; assay type: functional, tissue-based
[12] = biological target: T1, Muscarinic acetylcholine receptor M1; experiment: In vitro ability to depolarize isolated rat superior cervical ganglion was used to estimate their M1 agonistic effect; assay type: functional, tissue-based
How it was run: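 Because the concentration–response curve is biphasic, EC50 is given as equal to or greater than the calculated value. Apparent efficacy (RM) is maximum effect relative to muscarine's maximum on separate ganglia. Values are means of three to seven separate experiments.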

[13] = biological target: Muscarinic acetylcholine receptor M2 (Mus musculus) (UniProt Q9ERZ4); experiment: In vivo determination of peripheral M2 receptor mediated hypothermia, cholinergic side effect
[14] = In vitro binding affinity for muscarinic receptors by displacing [3H]quinuclidinyl benzilate binding on rat brain homogenate; assay type: tissue-based
[15] = biological target: Muscarinic acetylcholine receptor; experiment: In vitro binding affinity for muscarinic receptors by displacing [3H]quinuclidinyl benzilate binding on rat brain stem homogenate.; assay type: tissue-based
[16] = biological target: Muscarinic acetylcholine receptor M2 (Mus musculus) (UniProt Q9ERZ4); experiment: In vivo determination of peripheral M2 receptor mediated tremor, cholinergic side effect
[17] = biological target: Muscarinic acetylcholine receptor M2 (Mus musculus) (UniProt Q9ERZ4); experiment: In vivo determination of peripheral M2 receptor mediated salivation, cholinergic side effect
[18] = In vitro binding affinity for muscarinic receptor by displacing[ H]Quinuclidinyl benzilate binding on rat brain stem homogenate.; assay type: tissue-based
How it was run: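 Rat brainstem homogenate; displacement of [3H]quinuclidinyl benzilate (0.12 nM). Five test concentrations in triplicate spanning 3 decades, two complete curves. IC50 read from hand-drawn log concentration–response curves and converted to Ki by Cheng–Prusoff using KD 9.7 pM from Scatchard analysis.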

T2 sequence (Q8VH26 whole entry): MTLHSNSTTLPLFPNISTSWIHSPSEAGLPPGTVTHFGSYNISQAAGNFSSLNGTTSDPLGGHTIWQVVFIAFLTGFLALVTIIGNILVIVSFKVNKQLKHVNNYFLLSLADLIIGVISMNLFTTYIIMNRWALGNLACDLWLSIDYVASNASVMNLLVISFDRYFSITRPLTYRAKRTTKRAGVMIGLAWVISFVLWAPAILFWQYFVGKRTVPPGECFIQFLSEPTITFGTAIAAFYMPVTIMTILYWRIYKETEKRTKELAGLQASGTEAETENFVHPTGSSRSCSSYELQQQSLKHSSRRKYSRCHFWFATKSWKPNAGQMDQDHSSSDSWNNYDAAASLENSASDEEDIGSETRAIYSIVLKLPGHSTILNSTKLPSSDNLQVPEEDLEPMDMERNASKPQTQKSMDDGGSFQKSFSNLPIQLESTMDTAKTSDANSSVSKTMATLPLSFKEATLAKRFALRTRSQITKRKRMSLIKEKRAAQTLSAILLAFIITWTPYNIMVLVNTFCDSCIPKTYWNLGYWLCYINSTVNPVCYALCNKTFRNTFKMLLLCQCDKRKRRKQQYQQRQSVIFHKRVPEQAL

| SMILES | EC50 [1] [nM] | Ki [2] [nM] | Ki [3] [nM] | Ki [4] [nM] | EC50 [5] [nM] | EC50 [6] [nM] | Ki [7] [nM] | Ratio [8] | EC50 [9] [nM] | Ratio [10] | EC50 [11] [nM] | EC50 [12] [nM] | ED50 [13] [µmol/kg] | Ki [14] [nM] | Ki [15] [nM] | ED50 [16] [µmol/kg] | ED50 [17] [µmol/kg] | Ki [18] [nM] |
| --- | --- | --- | --- | --- | --- | --- | --- | --- | --- | --- | --- | --- | --- | --- | --- | --- | --- | --- |
| C=CCn1ncc(C2CCCNC2)n1 (racemic) | > 2800 | 100 | 910 | 300 | 1100 | 4400 | 25 | – | – | – | – | – | – | – | – | – | – | – |
| CN1CCC=C(c2cnn(C)n2)C1 | ≥ 430 | 35 | 280 | 160 | – | – | 0.78 | 360 | 130 | 4.5 | – | – | – | – | – | – | – | – |
| CCn1ncc(C2=CCCN(C)C2)n1 | > 1200 | 24 | 110 | 61 | > 51000 | – | 1.7 | 65 | 940 | 2.5 | – | – | – | – | – | – | – | – |
| CCn1nnc(C2=CCCNC2)n1 | – | 960 | 1600 | 280 | – | – | 23 | – | – | – | 6400 | ≥ 3300 | – | – | – | – | – | – |
| C[N+](C)(C)CC#CCOC(=O)Nc1cccc(Cl)c1.[Cl-] | ≥ 3900 | 600 | – | – | – | 6500 | 18 | 28 | – | 0.8 | – | – | > 63 | 500 | 460 | > 63 | > 63 | – |
| C=CCn1ncc(C2CCCNC2)n1 (single isomer, unassigned; (+)) | > 3400 | 210 | 190 | 330 | 680 | – | 45 | – | 4300 | – | – | – | – | – | – | – | – | – |
| CCn1ncc(C2=CCCNC2)n1 | ≥ 650 | 120 | 290 | 170 | 270 | – | 3.7 | 78 | 770 | 1.4 | – | – | – | – | – | – | – | – |
| CCN1C(=O)CC2(CCN(C)CC2)C1=O | ≥ 1100 | 400 | 690 | 400 | 400 | – | 14 | 49 | 430 | 1 | – | – | – | – | – | – | – | – |
| CCCCCCCn1nnc(C2=CCCN(C)C2)n1 | – | 37 | 140 | – | – | – | 120 | 1.2 | – | 4.3 | – | – | – | – | – | – | – | 160 |

— ChEMBL document CHEMBL1127749 (J Med Chem, 1994)
